# Experimental data collected from several papers.
# Protocols differ between the studies behind these lines.
# Cell line: K562
# Read-out: cell growth or viability
Compound,method,tested at,time,quantity,value
COc1ccc(C(=O)/C=C/c2ccc3c(c2)OCCO3)cc1S(N)(=O)=O,SRB,10 µM,,inhibition,83%
COC(=O)CCC1=CC2C=CC=CC1C2C1CCCCC1=O (centres unmarked),flow cytometry,,,IC50,62 nM
COc1cccc(Oc2ccccc2NC(=O)CNC(=O)c2cccc3ccccc23)c1,SRB,,48 h,GI50,129 nM
CCCCCCCCC1=CC2C=CC=CC1C2C1CCCCC1=O (centres unmarked),flow cytometry,,,IC50,41 nM
CNC(=O)c1cc(OC)cc2c(N3CCc4c(cc(Cn5ccnc5)cc4-c4cn(C)nc4C(F)(F)F)C3=O)ccnc12,ATP luminescence,,5 days,GI50,9700 nM
COc1ccc(C(=O)/C=C/c2cccc3ccccc23)cc1S(N)(=O)=O,SRB,,48 h,GI50,1700 nM
COc1ccc2nccc(N3CCc4c(cc(Cn5ccnc5)cc4-c4cn(C)nc4C(F)(F)F)C3=O)c2c1,ATP luminescence,,5 days,GI50,13000 nM
COc1ccccc1S(=O)(=O)Nc1ccc2c(c1)CN(C)C(=O)N2,ATP luminescence,,,GI50,> 20000 nM
